Most compounds without a hit are left out; they make up all but 4% or so of the library.
OX1R antag-1: OX1R (human) antagonism. 330,000 tested, 1.8% active. O43613. inhibition, % at 6.6 µM. AID 485270. OX1R-expressing cells, FRET antagonist read-out; in the data active = inhibition mostly above about 38%, no sharp cut-off; inactive = mostly below about 40%;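 note: 0% = agonist challenge alone and 100% = reference antagonist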
Target sequence (O43613 whole entry, looked up): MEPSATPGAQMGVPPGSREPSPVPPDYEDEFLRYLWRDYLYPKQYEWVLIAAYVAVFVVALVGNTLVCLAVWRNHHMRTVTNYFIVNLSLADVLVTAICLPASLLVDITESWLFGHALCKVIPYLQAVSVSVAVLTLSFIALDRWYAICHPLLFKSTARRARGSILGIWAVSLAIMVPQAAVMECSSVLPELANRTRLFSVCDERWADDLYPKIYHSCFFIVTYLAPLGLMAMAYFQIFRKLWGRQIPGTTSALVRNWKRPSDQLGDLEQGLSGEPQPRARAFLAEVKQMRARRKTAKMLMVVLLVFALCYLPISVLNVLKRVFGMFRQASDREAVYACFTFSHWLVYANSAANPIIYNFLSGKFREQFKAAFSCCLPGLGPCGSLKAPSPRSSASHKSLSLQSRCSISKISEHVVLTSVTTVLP
OX1R antag-2: human HCRTR1 antagonism; O43613; CHO/OX1R cells, Fluo-8 calcium fluorescence, orexin A; inhibition, % at 5 µM; 330,000 tested, 0.43% active;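 active = inhibition above its plate's threshold, mean inhibition of all tested compounds on the plate plus 3 SD, cut at about 37% in these data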;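 note: 0% = orexin A challenge wells and 100% = SB-334867-A antagonist wells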
TAAR1 antagonist: human TAAR1 antagonism | CHO RD-HGA16 TAAR1, Fluo-8 calcium fluorescence, antagonist | inhibition, % at 3 µM | 360,000 tested, 1.5% active;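 active = inhibition above a per-plate cutoff, the mean inhibition of test compounds on that plate plus 3 SD, cut at about 49% in these data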;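 note: 0% = DMSO plus EC80 beta-PEA response and 100% = DMSO alone without agonist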
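Material: RD-HGA16 CHO cells with stable hTAAR1 and Gα16; Dosing: single nominal final test compound concentration of 3 µM; Schedule: seeding 17-24 h prior, 75-min 37 °C, 30-min RT dye loading; Detection: kinetic Fluo-8 calcium fluorescence measurement; Measure: % inhibition from peak post-agonist over basal fluorescence ratio; Benchmarks: vehicle and agonist controls.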
CHO parental Ca: counter-screen for OX1R antagonists: effect in parental CHO cells; parental CHO-K1, ATP-induced calcium, Fluo-8 fluorescence; inhibition, % at 5.6 µM; 330,000 tested, 0.63% active; AID 463079;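 active = inhibition above that plate's mean sample inhibition plus 3 SD, cut at about 26% in these data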;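 note: 0% = ATP-challenged DMSO wells and 100% = DMSO wells without ATP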
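Material: Parental CHO cells | Reagent: ATP | Compound dosing: Single nominal dose of 5.6 µM per compound | Detection: Intracellular calcium via Fluo-8 no-wash fluorescent dye | Read-out: % inhibition of ATP-induced calcium mobilization | Benchmarks: Low control ATP plus DMSO, high control DMSO only | Replicates: Singlicate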
TAAR1 agonist: agonists of human TAAR1. Q96RJ0. CHO RD-HGA16 TAAR1, Fluo-8 calcium fluorescence; vehicle wells 0%, saturating PEA agonist 100%. activation, % at 3 µM. 360,000 tested, 0.99% active;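 active = activation above the mean activation of all test compounds in the run plus 3 SD, cut at about 38% in these data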
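Assay system: CHO-derived RD-HGA16 cells with stable Gα16 and human TAAR1; timing: 17-24 h seeding, 75 min 37 °C dye, 30 min RT; read-out: % activation from peak over basal fluorescence ratio, DMSO-to-PEA scaled; measured by: kinetic Fluo-8 calcium fluorescence; benchmarks: low control DMSO, high control PEA (EC100); doses: 3 µM single concentration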
nonsel antag count: nonselective antagonism, TAAR1 counter-screen; inhibition, % at 3 µM; 2,400 tested, 77% active; shares compounds with TAAR1 antagonist; counterscreen cell line, calcium fluorescence, antagonist mode; in the data active = inhibition above about 22%;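 note: CHO-Ga16 host cells stimulated with ATP at an EC80 level; 0% = agonist EC80 plus vehicle and 100% = vehicle without agonist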
TAAR1 antag conf: human TAAR1 antagonism, confirmed; shares compounds with TAAR1 antagonist; TAAR1-expressing cells, fluorescence antagonist read-out; inhibition, % at 3 µM; 2,400 tested, 40% active; AID 651785; in the data active = inhibition above about 49%;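 note: CHO-Ga16 host cells challenged with agonist PEA near its EC80; 0% = agonist at EC80 plus vehicle and 100% = vehicle with no agonist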
Ga16 ag counter: counter-screen for TAAR1 antagonists: nonselective Ga16 agonists; shares compounds with TAAR1 antagonist; Ga16-expressing cells, calcium fluorescence, agonist counterscreen; activation, % at 3 µM; 2,400 tested, 18% active; in the data active = activation above about 12%;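 note: 0% = vehicle wells and 100% = saturating stimulus response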
TAAR1 ag counter: counter-screen for human TAAR1 antagonists: TAAR1 agonists; shares compounds with TAAR1 antagonist; hTAAR1 cell line, fluorescence activation, agonist mode; activation, % at 3 µM; 2,400 tested, 2% active; AID 651955; in the data active = activation above about 37%;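 note: CHO cells stably expressing TAAR1 with calcium dye readout; 0% = DMSO vehicle and 100% = full agonist response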
An asterisk follows results filed as active; . = no result given.

SMILES	OX1R antag-1	OX1R antag-2	TAAR1 antagonist	CHO parental Ca	TAAR1 agonist	nonsel antag count	TAAR1 antag conf	Ga16 ag counter	TAAR1 ag counter
COc1ccc(N2CCN(C(=O)c3cc(-c4cc(OC)ccc4OC)nc4ccccc34)CC2)cc1	31	-22	60*	-24	10	27*	49*	11	15
O=C1CCCCC1C(Nc1ccc(Cl)cc1)c1ccccc1 (stereo not given)	22	-7	68*	-24	11	13	45	7	10
Cn1c(=O)c2c(nc(NNC(=O)C(F)(F)F)n2C)n(C)c1=O	7	-7	-12	0	0	.	.	.	.
COc1ccc(Cn2c(C3CCCCC3)nc3c(c(=O)c4ccccc4n3C)c2=O)cc1	5	-26	.	-25	.	.	.	.	.
Nc1[nH]c(C(=O)c2ccccc2)c(-c2cccc3ccccc23)c1C(=O)c1cccs1	.	.	-7	.	-1	.	.	.	.
CC1=CC2=NC(=O)/C(=C\c3cc(C)n(-c4cccc(Cl)c4)c3C)C(=N)N2O1	11	-7	-6	-10	-2	.	.	.	.
O=C(Cc1c[nH]c2ccccc12)Nc1ccc(Nc2cccnc2)c(-c2ccc(F)c(F)c2)c1	.	.	87*	.	23	42*	65*	14*	17
C[C@H](O)[C@@H]1C(=O)N2CCc3c([nH]c4c(-c5ccc6c(c5)OCO6)cccc34)[C@@H]2C[C@@H]1N(C)C(=O)Nc1ccccc1	.	.	24	.	4	.	.	.	.
CC1CCCCC1NC(=O)CN(C)S(=O)(=O)c1cccc2cccnc12 (stereo not given)	11	-20	-4	-9	1	.	.	.	.
CC(=O)N1CCN(c2ccc(N3CCN(Cc4ccccc4)[C@@H](C)C3)c(C)c2)[C@H](C)C1	.	.	-12	.	5	.	.	.	.
O=C(c1cc(-c2cccs2)nn1-c1ccccc1)N1CCN(S(=O)(=O)c2ccccc2)CC1	12	-30	68*	-10	9	30*	52*	8	7
COc1ccc(C(C)=O)cc1CSC(=S)N1CCSCC1	.	.	18	.	0	.	.	.	.
CN(C)c1ccc(C(C(=O)NCc2ccccc2)N(Cc2ccco2)C(=O)c2snc(C(N)=O)c2N)cc1 (stereo not given)	18	-15	71*	-22	18	27*	58*	8	11
O=C(/C=C/c1cn(-c2ccccc2)nc1-c1cccc(Cl)c1)N1CCN(c2ccccn2)CC1	14	-23	53*	-21	0	18	31	3	4
CCN(CC)C(=O)c1csc(COCCO)n1	.	.	-16	.	2	.	.	.	.
O=C(COc1ccccc1)Nc1cccc(-c2nnc(-c3ccccc3)o2)c1	62	-8	67*	-7	13	38*	51*	8	4
COc1ccc(NC(=O)CCc2nnc3ccc(N4CCN(c5cccc(OC)c5)CC4)nn23)cc1	9	-14	63*	-23	9	23*	39	9	14
C=CCOc1ccc(/C=C/C(=O)OCc2csc(CC(=O)Nc3ccccc3C)n2)cc1	3	-9	66*	-5	4	38*	52*	8	7
COc1ccc(NC(=O)CNC(=O)c2nn(-c3ccc(OC)c(Cl)c3)c(=O)c3ccccc23)c(OC)c1	10	-57	61*	-25	10	24*	49*	6	7
Cc1ccc(CCNC(=O)C2CCCN(c3nc4ccccc4o3)C2)cc1 (stereo not given)	21	-37	50*	-22	12	23*	31	4	1
CCCn1c(SCC(=O)N(CC)CC)nnc1-c1ccncc1	15	-15	13	-9	9	.	.	.	.
COC(=O)C1(C)CCCC2(C)C3CCC(C(C)C)C(CO)C3C(CO)CC12 (stereo not given)	.	.	82*	.	25	32*	55*	14*	20
O=C(/C=C1\C(=O)Nc2ccccc21)/C=C1\C(=O)Nc2ccccc21	.	.	60*	.	34	35*	36	8	24
CCOC(=O)C1=CN(Cc2cccc(-c3ccc(Cl)nc3)c2)S(=O)(=O)N(C)C1C (stereo not given)	17	3	63*	-16	5	11	22	2	4
C[C@@H]1CN([C@@H](C)CO)C(=O)CCCn2cc(nn2)CO[C@H]1CN(C)C(=O)Nc1ccc(C(C)(C)C)cc1	.	.	-1	.	3	.	.	.	.
SMILES	OX1R antag-1	OX1R antag-2	TAAR1 antagonist	CHO parental Ca	TAAR1 agonist	nonsel antag count	TAAR1 antag conf	Ga16 ag counter	TAAR1 ag counter
COc1cc(C=C2NC(=O)NC2=O)ccc1O	.	.	-1	.	0	.	.	.	.
COc1nnc(-c2ccc(N3CCCCC3)c(NC(=O)COc3ccccc3)c2)c2ccccc12	.	.	-17	.	-2	.	.	.	.
CCN1C(=O)c2cccc3c(S(=O)(=O)N(C(=O)c4cccnc4)c4ccc(OC)cc4)ccc1c23	18	-25	67*	-16	14	31*	54*	8	9
Cc1ccccc1N(CC(=O)Nc1ccccc1C(=O)NCc1ccco1)S(=O)(=O)c1ccccc1	17	-12	69*	-7	10	31*	47	7	3
COc1cccc(CC(=O)Nc2cc(S(=O)(=O)N3CCOCC3)ccc2N2CCN(C)CC2)c1	4	-25	-3	-13	1	.	.	.	.
CCCNC(=O)c1cc(C2CCCN(C(=O)c3ccc4ccccc4c3)C2)on1 (stereo not given)	.	.	-3	.	-1	.	.	.	.
CCN(CC)S(=O)(=O)c1cccc(C(=O)OCC(=O)c2ccc3c(c2)NC(=O)CO3)c1	7	21	71*	9	19	42*	61*	15*	12
O=C1NCCCC1C(=O)N/N=C/c1cccc([N+](=O)[O-])c1 (stereo not given)	24	2	9	7	0	.	.	.	.
O=C(Nc1ccc2ccccc2n1)c1ccccc1Cl	22	-19	-8	-11	5	.	.	.	.
Cc1onc(-c2c(Cl)cccc2Cl)c1COC(=O)c1ccc(Cl)cc1[N+](=O)[O-]	18	-22	-12	1	-1	.	.	.	.
CCOc1ccc2[nH]c3c(NCCc4ccc(OC)c(OC)c4)ncnc3c2c1	13	-36	51*	-22	6	18	31	4	1

Source: PubChem
